Test results taken from the RNAGym collection of RNA variant scans (doi:10.1126/science.aae0568).
This sample holds only a part of the variants without activity.

B1: tRNA (parent)
chain: GUUCCGUUGGCGUAAUGGUAACGCGUCUCCCUCCUAAGGAGAAGACUGCGGGUUCGAGUCCCGUACGGAACG

Variants of: B1
Assay: yeast fitness relative to wild type (ratio to wild type); higher = fitter; tRNA-Arg(CCU), competitive growth, 37 C, YPD
Procedure, shortened: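 Start and end populations of a pooled competition were compared by 100-nucleotide paired-end sequencing of gene amplicons. The Saccharomyces cerevisiae strains carried tRNA-Arg(CCU) gene variants at the native genomic locus, synthesised with a 3% per-site mutation rate at 69 sites, and competed in YPD at 37°C for 24 hours in six parallel replicates. Darwinian fitness relative to wild type was based on the change in genotype frequencies. Genotypes required ≥ 100 starting reads, and estimates < 0.5 were set to 0.5.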

Row | Variant | yeast fitness
1 | GUCGCGUUGGCGUAAUGGUAACGCGUCCCCCUCCUAAGGAGACGACUGCGGGUUCGAGUCCCGUACGGAACG [U3C C4G U28C A43C] | ≤ 0.5
2 | GUCUCGUUGGCGUAAUGGUAACGCGUCUCCCUCCUAAGGAGAAGACUGCGGGUUCGAGUCCCGUACGGAACG [U3C C4U] | 1.01
3 | GUCUCGUUGGCGUAGUGGUAACGCGACUCCCACCUAAGGAGAAGACUGCGGGUUCGAGUCCCGUACGGAACG [U3C C4U A15G U26A U32A] | 0.571
4 | GUCUCGUUGGCGUAAUGGUAGCGCGUCUCCCUCCUAAGGAGAAGAAUGCGGGUUCGAGUCCCGUACGGAACG [U3C C4U A21G C46A] | 0.628
5 | GUCUCGUUGGCGUAAUGGUAACGCGUCUCUCUCCUAAGGAGAAGACUGCGGGUUCGGGUCCCGUACGGAACG [U3C C4U C30U A57G] | ≤ 0.5
6 | GUCUCGUUGGCGUAAUGGUAACGCGUCUCCCUCCUAAGGAGAAGACUGCGGGUUCGAGUACCGUAGGGAACG [U3C C4U C60A C66G] | ≤ 0.5
7 | GUCUCGUUGGCGUAAUGGUAACGCGUCUCCCUCCCAAGGAGAAGACUGCGGGUUCGAGUCCCGUACGGAUCG [U3C C4U U35C A70U] | 0.544
8 | GUCUCGUUGGCGUAAUGGUAACGCGUCUCCCUCCUAAGGAGAAGACUGCGGGUUCGAGUCCCGAACGGAACG [U3C C4U U64A] | 0.617
9 | GUCCAGUUGGCGUAAUGGUAACGCGUCUCCCUCCUAAGGAGAAGACUGCGGGUUCGAGUCCCGUACGGAACG [U3C C5A] | 0.89
10 | GUCCAGUUGGCGUAAUGGUAACGCGUCUCCCUCUAAAGGAGAAGACUGAGGGUACGAGUCCCGUACGGAACG [U3C C5A C34U U35A C49A U54A] | ≤ 0.5
11 | GUCCAGUUGGCGUAAUAGUAACGCGUCUCCCUCCUAAGGAGGAGACUGCGGGUUCGAGUCCCGAACGGAACG [U3C C5A G17A A42G U64A] | ≤ 0.5
12 | GUCCGGUUGGCGUAAUGGUAUCGCGUCUCCCUCCUAAGGAGCAGACUGCGGGUUCGAGUCCCGUACGGAACG [U3C C5G A21U A42C] | ≤ 0.5
13 | GUCCGGUUGGGGUAAUGGUAACGCGUCUCCCUCCUAAGGAGAAGACUGCGGGUUCGAGUCCCGUAUGGAACG [U3C C5G C11G C66U] | ≤ 0.5
14 | GUCCGGUUGGGGUAAUGGUAACGCGUCUCCCUCCUAAGGAGAAGACUACGGGUUCGAGUCCCGUACGGGACG [U3C C5G C11G G48A A69G] | ≤ 0.5
15 | GUCCGGUUGGCGUAAUGGUAACGCGUCUCCCUCAUAUGGAGAAAACUGCGAGUUAGAGUCCCGUACGGAACG [U3C C5G C34A A37U G44A G51A C55A] | ≤ 0.5
16 | GUCCGGUUGGCGUAAUGGUAACGCGUCUCCCUCCUAAAGAGAAGACUGCGGGUUCGAGUCCCGUACGGAACG [U3C C5G G38A] | ≤ 0.5
17 | GUCCGGUUGGCGUAAUGGGAACGCGUCUCCAUCCUAAGGAGAAGAAUGCGGGUUCGAGUCCCGUACGGAACG [U3C C5G U19G C31A C46A] | 0.663
18 | GUCCGGUUGGCGUAAUGGUAACGCGUCGCCUUCCUAAGGAGAAGACUGCGAGUACGAGACCCGUACGGAACG [U3C C5G U28G C31U G51A U54A U59A] | ≤ 0.5
19 | GUCCUGUUGGCGUAAUGGUAACGUGUCUCCCUCCUAAGGAGCAGACUGCGGGUUCGUGUCCCGUACGGAACG [U3C C5U C24U A42C A57U] | ≤ 0.5

Row | Variant | yeast fitness
20 | GUCCUGUUGGCGUAAUGGUAACGCGUCUCCCUCCUAAGGAGAAGACUGCGGGUUCGAGUCCCGUACGAAACG [U3C C5U G68A] | ≤ 0.5
21 | GUCCUGUUGGCGUAAUGGUAACGCGACUCCCUCCUAAGGAGAAGACUGCGGGUUCGAGUCCCAUACGGAACG [U3C C5U U26A G63A] | ≤ 0.5
22 | GUCCCGUUGGAGUACUGGUAACGAGUAUCCCUCCUAAGGACAAGACUGCGGGUUCGAGUCCCGUACGGAACG [U3C C11A A15C C24A C27A G41C] | ≤ 0.5
23 | GUCCCGUUGGAGUAAUGGUAACGUGUCUCCCUCCUAAGGAGGAGACUGCGGGUUCGAGUCCCGUACGGAACG [U3C C11A C24U A42G] | 0.638
24 | GUCCCGUUGGAGUAAUGGUAACGCGUGUCCCUACUAAGGAGACGAAUGCGGGUUCGAGUCCCGUACGGAACG [U3C C11A C27G C33A A43C C46A] | 0.687
25 | GUCCCGUUGGAGUAAUGGUAACGCGUGUCCCUACUAAGGAGACGAAUGCGGGUUCGAGUCCAGUAUGGAACG [U3C C11A C27G C33A A43C C46A C62A C66U] | ≤ 0.5
26 | GUCCCGUUGGAGUAAUGGUAACGCGUCUCCCUUCUAAGGAGAAGACUGAGGGUUCGAGUCCCGUACGGAACG [U3C C11A C33U C49A] | ≤ 0.5
27 | GUCCCGUUGGAGUAAUGGUAACGCAUCUCCCUCCUAAGGAGAAGAGUGCGGGUUCGUGUCCCGUACGGAACG [U3C C11A G25A C46G A57U] | 0.504
28 | GUCCCGUUGGAGUAAUGGUAACGCGUCUCCCGCCUAAGGAGAAGACUGCGGGUUCGAGUCAAGUACGGAACG [U3C C11A U32G C61A C62A] | 0.587
29 | GUCCCGUUGGGGUAAUGGUAACGCGUCUCCCUCCUAAGGAGAAGACUGCGGGUUCGGGUCCCGUACGGAACG [U3C C11G A57G] | ≤ 0.5
30 | GUCCCGUUGGGGUAAUGGUAACGGGUCUCCCUCCUAAGGAGAAGACUGCGGGUGCGAGUCCCGUACGGAACG [U3C C11G C24G U54G] | ≤ 0.5
31 | GUCCCGUUGGUGUAAUGGUAACGCGUCUCCCUCCUAAGGAGAAGACUGCGGGUUCGAGUCCCGUACGGAACG [U3C C11U] | 1.06
32 | GUCCCGUUGGUGUAAUGGUAACGCGUCUCCCUCCUCAGGAGAAGACUGCGGGUUCGAGUCCCGUCUGGAACG [U3C C11U A36C A65C C66U] | ≤ 0.5
33 | GUCCCGUUGGUGUAAUGGUAACGCGUCUCCCUCCUAAGGAGAAGACUGCGGGUUCGAGUCCCGUGCGGAACG [U3C C11U A65G] | 0.732
34 | GUCCCGUUGGUGUAAUGGUAAAGCGUCUGCCUUCUAAGGAGAAGACUGCGGGUUCGAGUCCCGCACGGACCG [U3C C11U C22A C29G C33U U64C A70C] | ≤ 0.5
35 | GUCCCGUUGGUGUAAUGGUAACGCGUGUCCCUCCUAAGGAGAAGACUGCGGAUUCGAGUCCCGUACGGAACG [U3C C11U C27G G52A] | ≤ 0.5
36 | GUCCCGUUGGUGUAAUGGUAACGCGUCUUCCUCCUAAGGAGAAGACUGCGGGUUCGAGUCCCGUACAGAUCG [U3C C11U C29U G67A A70U] | ≤ 0.5
37 | GUCCCGUUGGUGUAAUGGUAACGCGUCUCCCUCCUAAGGAGAAGACUGCGGGUUCGAGUCGCGUCCGGAACG [U3C C11U C61G A65C] | ≤ 0.5
